# Assay results: ChEMBL document CHEMBL1240487, “Discovery of a potent, selective, and orally bioavailable pyridinyl-pyrimidine phthalazine aurora kinase inhibitor” (J Med Chem, 2010)
# pIC50: −log10 of the molar value. Calls of active or inactive are those of the source. The rule behind the calls is not given here.
# Tests used:
# [1] = Half life in Sprague-Dawley rat at 0.5 mg/kg, iv and 2 mg/kg, po; format: ADME, organism-based; conditions: in vivo
# [2] = Clearance in Sprague-Dawley rat at 0.5 mg/kg, iv and 2 mg/kg, po; format: ADME, organism-based; conditions: in vivo
# [3] = target: Tyrosine-protein kinase ABL1 (Homo sapiens, UniProt P00519, T315I); experiment: Inhibition of Abl T315I mutant by HTRF assay
# Method in brief: (§1)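 Enzyme inhibition was run with ATP at its Km for each kinase. Values are averages of at least two determinations.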
# [4] = target: Cyclin-dependent kinase 1 (Homo sapiens, UniProt P06493); experiment: Inhibition of CDK1 by HTRF assay; method in brief: as §1
# Cyclin-dependent kinase 1, sequence (P06493 whole entry): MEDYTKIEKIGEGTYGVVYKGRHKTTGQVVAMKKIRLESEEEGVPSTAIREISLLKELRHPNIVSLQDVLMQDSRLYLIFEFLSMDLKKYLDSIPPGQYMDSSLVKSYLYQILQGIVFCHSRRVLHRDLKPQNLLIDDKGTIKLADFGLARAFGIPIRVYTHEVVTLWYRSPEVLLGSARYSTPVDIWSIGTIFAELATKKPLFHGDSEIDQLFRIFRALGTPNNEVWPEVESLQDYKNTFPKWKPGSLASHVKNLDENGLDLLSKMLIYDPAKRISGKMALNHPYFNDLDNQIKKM
# [5] = Volume of distribution at steady state in Sprague-Dawley rat at 0.5 mg/kg, iv and 2 mg/kg, po; format: ADME, organism-based; conditions: in vivo, read-out: Vdss
# [6] = target: Hepatocyte growth factor receptor (Homo sapiens, UniProt P08581); experiment: Inhibition of c-Met by HTRF assay; method in brief: as §1
# Hepatocyte growth factor receptor, sequence (P08581 whole entry): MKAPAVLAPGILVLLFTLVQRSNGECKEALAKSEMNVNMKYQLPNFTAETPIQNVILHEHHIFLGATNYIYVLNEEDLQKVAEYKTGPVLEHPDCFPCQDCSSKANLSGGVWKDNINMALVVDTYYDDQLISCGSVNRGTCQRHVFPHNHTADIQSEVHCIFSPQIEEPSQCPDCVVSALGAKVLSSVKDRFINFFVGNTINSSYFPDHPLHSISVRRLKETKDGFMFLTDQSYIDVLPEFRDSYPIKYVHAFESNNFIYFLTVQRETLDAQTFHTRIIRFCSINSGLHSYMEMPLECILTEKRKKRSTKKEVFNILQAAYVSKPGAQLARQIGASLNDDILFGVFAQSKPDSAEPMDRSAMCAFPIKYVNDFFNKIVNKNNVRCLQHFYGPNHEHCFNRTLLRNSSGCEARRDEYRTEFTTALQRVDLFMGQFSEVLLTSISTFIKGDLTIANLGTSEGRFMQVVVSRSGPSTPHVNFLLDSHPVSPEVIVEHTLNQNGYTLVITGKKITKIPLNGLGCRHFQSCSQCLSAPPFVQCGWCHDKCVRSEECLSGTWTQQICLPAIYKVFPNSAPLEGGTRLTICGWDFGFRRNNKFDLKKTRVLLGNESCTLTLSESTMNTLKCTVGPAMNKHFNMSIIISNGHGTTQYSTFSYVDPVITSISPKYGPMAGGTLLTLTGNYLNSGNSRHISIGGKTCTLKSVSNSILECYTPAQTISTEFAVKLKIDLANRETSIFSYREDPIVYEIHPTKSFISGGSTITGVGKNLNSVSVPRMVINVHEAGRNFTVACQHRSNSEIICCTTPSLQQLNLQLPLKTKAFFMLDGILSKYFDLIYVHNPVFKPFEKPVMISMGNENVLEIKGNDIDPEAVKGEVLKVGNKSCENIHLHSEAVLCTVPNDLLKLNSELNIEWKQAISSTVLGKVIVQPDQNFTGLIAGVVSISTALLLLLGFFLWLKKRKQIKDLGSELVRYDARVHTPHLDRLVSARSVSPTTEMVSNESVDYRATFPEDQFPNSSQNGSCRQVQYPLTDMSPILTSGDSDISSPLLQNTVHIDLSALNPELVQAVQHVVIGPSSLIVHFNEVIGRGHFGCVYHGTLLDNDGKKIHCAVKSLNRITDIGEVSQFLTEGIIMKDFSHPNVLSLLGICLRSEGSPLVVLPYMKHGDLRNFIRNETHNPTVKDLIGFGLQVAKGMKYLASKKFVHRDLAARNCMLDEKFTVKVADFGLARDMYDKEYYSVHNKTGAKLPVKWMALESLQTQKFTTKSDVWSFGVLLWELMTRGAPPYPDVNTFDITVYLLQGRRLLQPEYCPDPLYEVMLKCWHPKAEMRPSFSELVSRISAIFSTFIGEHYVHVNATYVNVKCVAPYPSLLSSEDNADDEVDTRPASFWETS
# [7] = Intrinsic clearance in rat liver microsomes at 1 uM after up to 40 mins; format: ADME, Microsome
# [8] = target: Ribosomal protein S6 kinase alpha-5 (Homo sapiens, UniProt O75582); experiment: Inhibition of MSK1 by HTRF assay; method in brief: as §1
# Ribosomal protein S6 kinase alpha-5, sequence (O75582 whole entry): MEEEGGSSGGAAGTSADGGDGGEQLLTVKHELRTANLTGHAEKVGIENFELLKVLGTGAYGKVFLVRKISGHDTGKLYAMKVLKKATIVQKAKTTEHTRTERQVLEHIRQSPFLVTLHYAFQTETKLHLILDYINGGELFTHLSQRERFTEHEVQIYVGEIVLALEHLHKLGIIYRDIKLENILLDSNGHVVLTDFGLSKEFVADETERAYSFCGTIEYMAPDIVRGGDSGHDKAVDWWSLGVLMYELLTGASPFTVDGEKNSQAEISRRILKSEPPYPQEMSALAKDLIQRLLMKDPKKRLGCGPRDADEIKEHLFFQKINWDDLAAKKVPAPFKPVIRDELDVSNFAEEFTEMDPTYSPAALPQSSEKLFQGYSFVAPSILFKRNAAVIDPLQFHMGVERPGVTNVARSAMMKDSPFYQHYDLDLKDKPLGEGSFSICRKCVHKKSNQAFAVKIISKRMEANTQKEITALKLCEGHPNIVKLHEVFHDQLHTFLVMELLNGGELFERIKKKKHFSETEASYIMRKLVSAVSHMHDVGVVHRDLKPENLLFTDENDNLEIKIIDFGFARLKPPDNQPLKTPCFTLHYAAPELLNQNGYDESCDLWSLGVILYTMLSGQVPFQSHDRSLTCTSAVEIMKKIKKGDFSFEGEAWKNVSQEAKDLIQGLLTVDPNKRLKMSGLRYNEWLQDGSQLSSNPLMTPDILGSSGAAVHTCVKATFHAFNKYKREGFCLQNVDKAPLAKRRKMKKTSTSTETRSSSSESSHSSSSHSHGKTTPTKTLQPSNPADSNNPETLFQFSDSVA
# Aurora kinase B [9] = target: T1, Aurora kinase B (Homo sapiens, UniProt Q96GD4); experiment: Inhibition of aurora B in human HeLa cells assessed as increase of >= 4N DNA level at 0.313 uM after 24 hrs using Hoechst staining by flow cytometry; format: cell-based
# T1 sequence (Q96GD4 whole entry): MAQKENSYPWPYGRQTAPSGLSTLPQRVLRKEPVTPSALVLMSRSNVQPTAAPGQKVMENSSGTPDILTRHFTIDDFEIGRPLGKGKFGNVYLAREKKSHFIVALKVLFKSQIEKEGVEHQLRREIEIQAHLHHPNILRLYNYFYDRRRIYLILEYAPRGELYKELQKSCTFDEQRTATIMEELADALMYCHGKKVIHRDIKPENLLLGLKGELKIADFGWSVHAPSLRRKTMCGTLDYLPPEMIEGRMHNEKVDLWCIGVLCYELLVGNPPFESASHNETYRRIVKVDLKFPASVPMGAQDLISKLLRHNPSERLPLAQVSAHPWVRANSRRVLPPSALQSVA
# Method in brief: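 In the 24 h DNA ploidy assay, HeLa cells were exposed to compound for 24 h. The read-out was accumulation of cells with ≥4N DNA content relative to control. For the single-concentration test, cells were treated at 0.313 μM, and p-histone H3 Ser10 and DNA content (2N/4N/8N) were read by flow cytometry. The ploidy read-out gave an EC50.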
# Plasma [10] = experiment: Drug level in human COLO205 cells xenografted in CD1 mouse plasma at 50 mg/kg, po after 3 to 6 hrs; format: ADME, organism-based, COLO 205; set-up: dose 50 mg/kg, route oral; conditions: in vivo
# Method in brief: (§2)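 COLO 205 xenograft-bearing mice received a single 50 mg/kg oral dose (N = 12 per group). Plasma was sampled at 3, 6 and 24 h (N = 4 per time point) and analyzed for drug concentration. Results are reported as mean ± SD.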
# [11] = Drug level in human COLO205 cells xenografted in CD1 mouse plasma at 50 mg/kg, po after 24 hrs; format: ADME, organism-based, COLO 205; set-up: dose 50 mg/kg, route oral; method in brief: as §2
# Mus musculus = experiment: Inhibition of aurora B in human COLO205 cells xenografted in CD1 mouse assessed as reduction of phosphorylated histone H3 level at 50 mg/kg, po after 3 to 6 hrs by immunofluorescence-based flow cytometry; format: functional; conditions: CD1, COLO 205
# Method in brief: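 Mice carried established COLO 205 xenografts of about 300 mm3 and received a single oral dose of vehicle or 50 mg/kg (N = 12 per group). Tumors were harvested at 3, 6 and 24 h (N = 4 per time point). p-Histone H3 was measured by immunofluorescence-based flow cytometry as the percentage of positive cells in G2/M. Groups were compared with ANOVA and Scheffe's post hoc test against vehicle.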
# HeLa = experiment: Induction of morphological changes in human HeLa cells at […] after 48 hrs using DAPI staining by microscopic analysis
# Plasma [12] = experiment: Fraction unbound in mouse plasma at 10 uM after 6 hrs by ultrafiltration; format: ADME, cell-free
# [13] = target: RAC-beta serine/threonine-protein kinase (Homo sapiens, UniProt P31751); experiment: Inhibition of PKBbeta by HTRF assay; method in brief: as §1
# RAC-beta serine/threonine-protein kinase, sequence (P31751 whole entry): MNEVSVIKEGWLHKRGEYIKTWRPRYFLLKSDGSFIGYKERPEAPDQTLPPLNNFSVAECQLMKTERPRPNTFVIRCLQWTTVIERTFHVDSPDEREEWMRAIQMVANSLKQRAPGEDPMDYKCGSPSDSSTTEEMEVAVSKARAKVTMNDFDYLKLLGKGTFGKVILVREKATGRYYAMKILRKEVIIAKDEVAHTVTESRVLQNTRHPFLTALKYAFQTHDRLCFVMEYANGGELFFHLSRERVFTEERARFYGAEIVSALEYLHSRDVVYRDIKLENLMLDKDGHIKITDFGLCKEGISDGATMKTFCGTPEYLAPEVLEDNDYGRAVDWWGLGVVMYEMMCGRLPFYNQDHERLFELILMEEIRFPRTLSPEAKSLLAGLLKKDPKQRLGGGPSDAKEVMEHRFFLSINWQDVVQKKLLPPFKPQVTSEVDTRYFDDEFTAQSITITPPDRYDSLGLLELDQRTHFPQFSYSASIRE
# Aurora kinase B [14] = target: T1, Aurora kinase B; experiment: Inhibition of aurora B autophosphorylation in human HeLa cells at 0.313 uM after 3 hrs by Western blotting
# [15] = Protein binding in mouse plasma at 10 uM by ultrafiltration; format: ADME, cell-free; conditions: read-out: PPB
# [16] = target: Vascular endothelial growth factor receptor 2 (Homo sapiens, UniProt P35968); experiment: Inhibition of KDR by HTRF assay; method in brief: as §1
# [17] = target: Proto-oncogene tyrosine-protein kinase Src (Homo sapiens, UniProt P12931); experiment: Inhibition of Src by HTRF assay; method in brief: as §1
# Proto-oncogene tyrosine-protein kinase Src, sequence (P12931 2-536 limits assumed): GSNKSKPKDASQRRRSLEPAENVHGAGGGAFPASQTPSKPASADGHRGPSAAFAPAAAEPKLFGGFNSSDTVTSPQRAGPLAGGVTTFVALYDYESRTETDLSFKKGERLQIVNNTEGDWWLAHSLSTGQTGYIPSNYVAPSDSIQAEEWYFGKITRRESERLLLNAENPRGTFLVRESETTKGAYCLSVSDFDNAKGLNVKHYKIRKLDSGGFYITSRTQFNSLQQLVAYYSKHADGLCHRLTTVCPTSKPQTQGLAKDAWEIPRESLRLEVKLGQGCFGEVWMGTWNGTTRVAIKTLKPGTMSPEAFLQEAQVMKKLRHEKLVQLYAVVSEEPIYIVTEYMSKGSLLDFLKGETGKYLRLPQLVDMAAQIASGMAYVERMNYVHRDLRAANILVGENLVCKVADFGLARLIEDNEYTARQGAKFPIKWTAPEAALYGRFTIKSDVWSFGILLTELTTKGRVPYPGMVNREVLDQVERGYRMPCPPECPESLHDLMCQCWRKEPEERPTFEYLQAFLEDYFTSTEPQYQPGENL
# Angiopoietin-1 receptor = Angiopoietin-1 receptor (Homo sapiens, UniProt Q02763); experiment: Inhibition of Tie-2 by HTRF assay; method in brief: as §1
# [18] = target: Tyrosine-protein kinase ABL1 (Homo sapiens, UniProt P00519); experiment: Inhibition of Abl by HTRF assay; method in brief: as §1
# [19] = target: Mast/stem cell growth factor receptor Kit (Homo sapiens, UniProt P10721); experiment: Inhibition of c-Kit by HTRF assay; method in brief: as §1
# Mast/stem cell growth factor receptor Kit, sequence (P10721 whole entry): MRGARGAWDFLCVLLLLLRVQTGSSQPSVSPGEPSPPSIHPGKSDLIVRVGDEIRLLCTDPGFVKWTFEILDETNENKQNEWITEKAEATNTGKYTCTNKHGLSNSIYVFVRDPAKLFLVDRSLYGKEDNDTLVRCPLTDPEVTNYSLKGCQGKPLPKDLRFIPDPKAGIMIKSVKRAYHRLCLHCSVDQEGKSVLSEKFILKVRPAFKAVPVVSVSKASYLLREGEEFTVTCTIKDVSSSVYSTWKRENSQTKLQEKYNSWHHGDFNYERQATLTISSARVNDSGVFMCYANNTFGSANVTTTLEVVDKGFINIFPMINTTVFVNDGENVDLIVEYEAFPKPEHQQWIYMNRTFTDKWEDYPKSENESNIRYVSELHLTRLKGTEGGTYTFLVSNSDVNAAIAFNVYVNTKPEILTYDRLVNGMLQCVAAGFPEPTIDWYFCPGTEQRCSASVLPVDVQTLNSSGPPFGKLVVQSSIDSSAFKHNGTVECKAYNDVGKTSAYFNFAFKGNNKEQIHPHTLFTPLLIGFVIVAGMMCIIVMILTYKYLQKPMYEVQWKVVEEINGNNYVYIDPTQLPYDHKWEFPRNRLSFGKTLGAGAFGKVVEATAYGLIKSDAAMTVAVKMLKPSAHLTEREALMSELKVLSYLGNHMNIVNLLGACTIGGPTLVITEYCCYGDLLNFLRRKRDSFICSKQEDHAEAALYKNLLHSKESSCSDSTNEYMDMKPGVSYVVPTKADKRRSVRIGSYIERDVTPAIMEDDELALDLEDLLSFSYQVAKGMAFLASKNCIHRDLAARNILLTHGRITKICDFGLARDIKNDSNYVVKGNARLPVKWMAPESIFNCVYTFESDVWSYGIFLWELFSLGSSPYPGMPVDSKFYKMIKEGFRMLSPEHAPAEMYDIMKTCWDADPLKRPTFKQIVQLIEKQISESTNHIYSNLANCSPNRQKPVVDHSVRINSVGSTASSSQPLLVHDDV
smiles,measurement,setting,value
CNc1nccc(-c2cccnc2Oc2ccc(NC(=O)c3ccccc3Nc3ccccc3)cc2)n1,half-life,[1],2.8 h
same,clearance,[2],60 mL/min/kg
same,pIC50,[3],< 6.00
same,pIC50,[4],< 6.00
same,Vd,[5],4.8 L/kg
same,pIC50,[6],< 6.00
same,microsomal CLint at 1 µM,[7],663 µL/min/mg
CNc1nccc(-c2cccnc2Oc2ccc(Nc3nnc(-c4ccc(F)cc4)c4ccccc34)cc2)n1,pIC50,[8],< 4.60
same,Activity,Aurora kinase B [9],Active
same,Cp,Plasma [10],>= 20000 ng/ml
same,concentration at 24 h,[11],2460 ng/mL
same,inhibition in vivo at 50 mg/kg,Mus musculus,≥ 96%
same,Activity,HeLa,Active
same,unbound concentration,Plasma [12],< 20 ng/mL
same,pIC50,[13],< 4.60
same,Activity,Aurora kinase B [14],Active
same,fraction unbound at 10 µM,[15],< 0.001
CNc1nccc(-c2cccnc2Oc2ccc(NC(=O)c3cccc(C(F)(F)F)c3)cc2C)n1,pIC50,[16],5.49
same,pIC50,[17],5.24
same,pIC50,Angiopoietin-1 receptor,6.20
same,pIC50,[18],6.30
same,pIC50,[19],5.87
